High-throughput results: PubChem BioAssay, several laboratories
An excerpt weighted towards active compounds, which were near 2.8% of everything screened.
NPY Y2 blocker = NPY-Y2 (human) receptor antagonism. P49146. AID 793. NPY-Y2 expressing cells, antagonist mode. hit rate 0.99% among 140,000. inhibition, % at 2.7 µM; in the data active = inhibition above about 17%;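 also: 0% = vehicle with agonist challenge and 100% = reference antagonist with challenge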
Target sequence (P49146 whole entry, looked up): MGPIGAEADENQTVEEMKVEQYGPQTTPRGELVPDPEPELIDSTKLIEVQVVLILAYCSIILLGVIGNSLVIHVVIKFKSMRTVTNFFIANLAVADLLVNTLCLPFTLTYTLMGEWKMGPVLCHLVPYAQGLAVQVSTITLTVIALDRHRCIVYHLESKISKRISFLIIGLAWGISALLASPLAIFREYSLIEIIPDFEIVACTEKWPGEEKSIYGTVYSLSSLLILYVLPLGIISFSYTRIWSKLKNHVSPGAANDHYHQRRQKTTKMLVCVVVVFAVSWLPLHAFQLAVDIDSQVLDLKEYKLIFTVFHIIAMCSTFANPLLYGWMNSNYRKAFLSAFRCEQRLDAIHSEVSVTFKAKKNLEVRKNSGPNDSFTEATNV
NPY-Y1 antag = blocks the human neuropeptide Y Y1 receptor. inhibition, % at 3.6 µM. hit rate 1% among 200,000. AID 1040. P25929. HEK293-CNG Y1 cells, membrane potential fluorescence; NPY at EC95, then isoproterenol;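 active = inhibition above the campaign mean inhibition of all tested compounds plus 3 SD, cut at about 20% in these data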;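 also: 0% = DMSO wells given NPY plus isoproterenol and 100% = isoproterenol alone without NPY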
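Material: HEK293 cells co-expressing NPY Y1 receptor and cyclic-nucleotide gated channel. Timing: compound incubation 1 h at room temperature, readout 45 min post-stimulation. Signal: fluorescence, membrane potential probe.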
EP2 antag = inhibitors of human EP2 prostaglandin E2 receptor; P43116; C6 glioma cells expressing human EP2, cAMP TR-FRET; cells stimulated with saturating PGE2; inhibition, % at 25 µM; hit rate 0.52% among 260,000; AID 1422;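 active = percent inhibition above 40 after rounding to a whole number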;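 also: rat C6 glioma host cells with rolipram phosphodiesterase inhibitor present; the protocol text gives 20 µM as final concentration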
Target sequence (P43116 whole entry, looked up): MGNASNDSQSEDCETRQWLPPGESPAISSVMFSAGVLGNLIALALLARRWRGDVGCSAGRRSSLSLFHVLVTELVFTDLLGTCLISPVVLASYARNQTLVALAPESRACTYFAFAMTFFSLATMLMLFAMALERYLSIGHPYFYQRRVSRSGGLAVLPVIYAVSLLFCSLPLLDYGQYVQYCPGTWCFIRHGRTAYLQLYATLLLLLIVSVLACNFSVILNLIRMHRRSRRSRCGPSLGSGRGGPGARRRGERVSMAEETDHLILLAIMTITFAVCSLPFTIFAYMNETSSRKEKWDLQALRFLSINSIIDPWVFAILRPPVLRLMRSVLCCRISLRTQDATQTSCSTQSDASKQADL
NPY1 pot ag = human NPY-Y1 potentiation or agonism, primary screen. P25929. NPY-Y1 expressing cells, potentiator/agonist activation. activation, % at 3.6 µM. hit rate 0.37% among 220,000; in the data active = activation above about 33%, passing the limit was not always enough;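 also: cells stimulated with NPY at EC10 then isoproterenol at EC100; 0% = low agonist plus stimulus and 100% = saturating agonist plus stimulus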
EP2 modulator = EP2 receptor (human) modulation; EP2-expressing cells, cAMP HTRF FRET, PGE2 co-stimulation; induction, % at 25 µM; P43116; hit rate 0.83% among 260,000;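 active = compounds whose cAMP rise, as percent of the full-agonist control response, exceeds 60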;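 also: rat C6 glioma line stably carrying human EP2 under a CMV promoter; the protocol text gives 20 µM as final concentration; 100% = response of wells given 1 µM PGE2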
NPY2 pot ag = potentiators or agonists of human neuropeptide Y receptor Y2; hit rate 0.45% among 220,000; activation, % at 3.6 µM; cells expressing NPY-Y2, potentiator/agonist read-out; in the data active = activation above about 27%;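 also: cells stimulated with NPY near EC25 plus isoproterenol at EC100; 0% = vehicle plus submaximal agonist and 100% = vehicle plus saturating agonist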
NPY-Y1 antag ct = antagonizes human NPY-Y1, counter-screen to NPY-Y2 antagonists; shares compounds with NPY Y2 blocker; cell-based NPY-Y1 antagonism counterscreen; inhibition, % at 3.6 µM; hit rate 19% among 710; in the data active = inhibition above about 20%;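 also: cells challenged with NPY then isoproterenol with cAMP sensed through a CNG channel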
NPY-Y2 ant conf = confirmation of human neuropeptide Y receptor Y2 antagonists; shares compounds with NPY Y2 blocker; HEK293 NPY-Y2 CNG channel, membrane potential fluorescence; inhibition, % at 2.8 µM; hit rate 32% among 710; AID 1257;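 active = mean inhibition of triplicate wells above the hit cutoff set in the primary screen, cut at about 17% in these data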;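 also: 0% = DMSO with NPY challenge and 100% = BIIE0246 high control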
Numbers without * were called inactive.

For CC1CCc2c(sc3ncn(CC(=O)OC(C)C)c(=O)c23)C1 (centres undefined) the results were EP2 antag 5.5 and EP2 modulator -46.7.
COc1ccc(N(C(=O)c2ccccn2)C(C(=O)NC2CCCCC2)c2cccs2)cc1OC (centres undefined) was read as EP2 antag 10.8 and EP2 modulator 59.7.
Screening O=C(NC1CCCCCC1)c1c2c(nc3ccccc13)CCN(Cc1ccccc1)C2 returned NPY Y2 blocker 55.8*, NPY-Y1 antag 10.0, EP2 antag 8.2, NPY1 pot ag 5.8, EP2 modulator 3.2, NPY2 pot ag -5.6, NPY-Y1 antag ct 81.1* and NPY-Y2 ant conf 67.0*.
Screening COc1ccc(CCNC(=O)CSc2nc(O)c(CC(C)C)c(=O)[nH]2)cc1OC returned NPY Y2 blocker 17.4*, NPY-Y1 antag -2.1, EP2 antag 13.3, NPY1 pot ag 4.1, EP2 modulator 24.2, NPY2 pot ag 6.1, NPY-Y1 antag ct 2.1 and NPY-Y2 ant conf 1.5.
O=C(c1cnccn1)N1CCc2c([nH]c3ccccc23)C1c1cccc(Cl)c1 (centres undefined) was read as NPY-Y1 antag 6.0, EP2 antag 2.8, NPY1 pot ag 11.4, EP2 modulator -2.6 and NPY2 pot ag 11.0.
`CCCCOc1ccc(C2=NNC(=O)CC2)cc1` gave NPY Y2 blocker 22.5*, NPY-Y1 antag 9.4, EP2 antag 11.5, NPY1 pot ag -39.6, EP2 modulator 27.0, NPY2 pot ag -9.9, NPY-Y1 antag ct 19.0 and NPY-Y2 ant conf 39.4*.
`CCCCNC(=O)CN1C(=O)C(CC)Oc2ccc(Cl)cc21` (centres undefined) gave NPY Y2 blocker 22.5*, NPY-Y1 antag 17.1, EP2 antag 5.7, NPY1 pot ag -28.3, EP2 modulator -25.9, NPY2 pot ag -22.9, NPY-Y1 antag ct 7.0 and NPY-Y2 ant conf 6.9.
Screening Cc1ccccc1OCCCSc1nc2ccccc2[nH]1 returned NPY Y2 blocker 17.5*, NPY-Y1 antag 7.0, EP2 antag 7.2, NPY1 pot ag -12.1, EP2 modulator 0.1, NPY2 pot ag 7.8, NPY-Y1 antag ct 3.8 and NPY-Y2 ant conf 2.4.
For CC(C)(C)n1nnnc1C(c1cccnc1)N(Cc1ccccc1)Cc1ccco1 (centres undefined) the results were NPY Y2 blocker 17.5*, NPY-Y1 antag 18.3, EP2 antag 23.2, NPY1 pot ag -0.9, EP2 modulator 30.2, NPY2 pot ag -4.0, NPY-Y1 antag ct 5.9 and NPY-Y2 ant conf 2.5.
For Cc1ccc(C(=O)NC(=S)Nc2ccc(Oc3ccc(Cl)cc3)cc2)cc1 the results were NPY Y2 blocker 1.4, NPY-Y1 antag 1.5, EP2 antag 5.2, NPY1 pot ag -10.2, EP2 modulator 0.3 and NPY2 pot ag 2.6.
Screening O=C(c1cc(-c2cccs2)on1)N1CCc2ccccc2C1 returned NPY Y2 blocker 28.8*, NPY-Y1 antag 14.0, EP2 antag 6.7, NPY1 pot ag -32.5, EP2 modulator 15.3, NPY2 pot ag -5.5, NPY-Y1 antag ct 17.0 and NPY-Y2 ant conf 16.6.
`Cc1ccc(-c2nn3c(C)nnc3c3ccccc23)cc1S(=O)(=O)NC(C)c1ccccc1` (centres undefined) gave NPY Y2 blocker 17.6*, NPY-Y1 antag 4.3, EP2 antag 4.8, NPY1 pot ag -7.7, EP2 modulator 26.6, NPY2 pot ag -25.6, NPY-Y1 antag ct 11.5 and NPY-Y2 ant conf 19.1*.
`COc1ccccc1NC(=O)c1ccc(COc2ccc3c(c2)CCC3)cc1` gave NPY Y2 blocker 22.5*, NPY-Y1 antag 3.7, EP2 antag 5.4, NPY1 pot ag -8.4, EP2 modulator 22.0, NPY2 pot ag 3.3, NPY-Y1 antag ct 4.1 and NPY-Y2 ant conf 16.0.
Screening Clc1ccc(CSc2nnc(-c3ccc4c(c3)OCO4)o2)cc1 returned NPY Y2 blocker 22.4*, NPY-Y1 antag 8.9, EP2 antag 13.2, NPY1 pot ag -20.6, EP2 modulator -21.5, NPY2 pot ag 3.2, NPY-Y1 antag ct 26.9* and NPY-Y2 ant conf 29.7*.
COc1ccc(-c2cc(OC)c3ccccc3n2)cc1 was read as NPY Y2 blocker 0.5, NPY-Y1 antag 13.6, EP2 antag 12.7, NPY1 pot ag -26.5, EP2 modulator 14.6 and NPY2 pot ag -2.6.
Screening Cc1cc(Oc2ccc(-c3ccccc3)cc2)n2ncnc2n1 returned NPY Y2 blocker 20.0*, NPY-Y1 antag 3.8, EP2 antag 2.0, NPY1 pot ag -0.7, EP2 modulator -4.0, NPY2 pot ag -4.7, NPY-Y1 antag ct 0.2 and NPY-Y2 ant conf 2.7.
`Cc1nn(C(C)(C)C)c(OC(=O)c2cccs2)c1Sc1ccccc1` gave NPY Y2 blocker 26.5*, NPY-Y1 antag 13.4, EP2 antag 5.1, NPY1 pot ag -18.1, EP2 modulator 57.4, NPY2 pot ag 7.0, NPY-Y1 antag ct 11.0 and NPY-Y2 ant conf 6.2.
For Fc1ccc(C(c2nnnn2Cc2cccs2)N2CCN(C3CCCC3)CC2)cc1 (centres undefined) the results were NPY Y2 blocker 14.4, NPY-Y1 antag 7.5, EP2 antag 10.6, NPY1 pot ag -4.2, EP2 modulator 4.6 and NPY2 pot ag -10.7.
Screening Cc1cccc(Cn2cnc3sc(C(N)=O)c(C)c3c2=O)c1 returned EP2 antag 9.4 and EP2 modulator -74.3.
Screening CC12CCC(C/C1=N\N=C1\NC(=O)/C(=C\c3ccc(Cl)cc3)S1)C2(C)C (centres undefined) returned NPY Y2 blocker 37.4*, NPY-Y1 antag 3.7, EP2 antag 10.9, NPY1 pot ag -0.4, EP2 modulator -7.6, NPY2 pot ag 6.3, NPY-Y1 antag ct 44.3* and NPY-Y2 ant conf 54.6*.
`CC(C)c1ccc(-c2nnn(Cc3nc4ccccc4s3)n2)cc1` gave NPY Y2 blocker 22.9*, NPY-Y1 antag 16.4, EP2 antag 4.4, NPY1 pot ag -60.5, EP2 modulator -13.5, NPY2 pot ag -24.3, NPY-Y1 antag ct 16.0 and NPY-Y2 ant conf 23.3*.
COc1ccc(C(=O)c2ccccc2)cc1 was read as NPY-Y1 antag -0.7, EP2 antag 2.4, NPY1 pot ag -7.9, EP2 modulator 2.3 and NPY2 pot ag -9.6.
Screening COc1ccc(C2=NN(CC(=O)N3CCCCC3)C(=O)c3cc4ccccc4n3C2)cc1 returned EP2 modulator 6.8.
COc1ccc(OCCNc2cc(N3CCCCC3)ccc2[N+](=O)[O-])cc1 was read as NPY Y2 blocker 17.5*, NPY-Y1 antag 6.8, NPY1 pot ag -12.2, EP2 modulator -6.2, NPY2 pot ag -6.8, NPY-Y1 antag ct 4.3 and NPY-Y2 ant conf 7.1.
